This is a sample that favours compounds with a hit; in the whole collection about 2.9% have one here.
SENP7 block – blocks the human protease SENP7. recombinant SENP7, Z-RLRGG-aminoluciferin luminescence, 40 min. AID 434973. actives 1.5% (n = 330,000). inhibition, % at 5 µM;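 active = inhibition above about 50% at the single test dose, limit read from the data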;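 also: plate controls were DMSO with enzyme for no effect and no enzyme buffer wells for full effect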
Target sequence (Q9BQF6 706-1050 limits assumed): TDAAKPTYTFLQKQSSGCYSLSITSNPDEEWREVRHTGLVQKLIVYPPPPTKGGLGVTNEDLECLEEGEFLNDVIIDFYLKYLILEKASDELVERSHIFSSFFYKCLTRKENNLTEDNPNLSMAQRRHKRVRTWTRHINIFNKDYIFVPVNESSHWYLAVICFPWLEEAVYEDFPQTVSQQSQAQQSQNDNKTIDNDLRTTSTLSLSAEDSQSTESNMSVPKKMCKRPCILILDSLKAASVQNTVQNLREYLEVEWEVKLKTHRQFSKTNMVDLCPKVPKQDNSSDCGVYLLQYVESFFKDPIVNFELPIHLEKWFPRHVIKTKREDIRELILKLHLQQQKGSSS
SENP8 block-1 – SENP8 protease inhibition. Q96LD8. purified SENP8, Z-RLRGG-aminoluciferin cleavage, luminescence. inhibition, % at 10 µM. actives 1.2% (n = 330,000). AID 2540; in the data active = inhibition above about 50%
SENP1 inh – blocks the human SENP1 SUMO protease catalytic domain. recombinant SENP1 catalytic domain, CyPet-SUMO1-YPet FRET cleavage. inhibition, % at 10 µM. actives 0.21% (n = 360,000). AID 624204;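 active = inhibition at least 30% at 10 µM, raw YFP signal under a set limit, fluorescence ratio 0.5 to 1.5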;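 also: 0% = enzyme with DMSO and 100% = no enzyme wells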
Target sequence (Q9P0U3 419-644 limits assumed): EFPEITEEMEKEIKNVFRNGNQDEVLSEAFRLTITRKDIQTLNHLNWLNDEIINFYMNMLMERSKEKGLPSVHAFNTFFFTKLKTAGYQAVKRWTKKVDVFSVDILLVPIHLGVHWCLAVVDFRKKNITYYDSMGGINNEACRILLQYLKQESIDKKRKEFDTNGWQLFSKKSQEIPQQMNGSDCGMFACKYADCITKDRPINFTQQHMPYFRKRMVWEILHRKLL
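Test system: recombinant human SENP1 catalytic domain, His6-tagged / Medium: pH 8 Tris buffer with EDTA, NaCl, BME, BSA, NP40, catalase / Also added: SUMO1 FRET substrate flanked by Cypet and Ypet, 25 nM / Times: 50 min reaction at room temperature / Signal: FRET, CFP and YFP emission / Control set: no-enzyme low control and enzyme-plus-DMSO high control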
SENP8 block-2 – blocks human SENP8 cleavage of Nedd8 substrate | Q96LD8 | recombinant SENP8, Nedd8 substrate fluorescence | inhibition, % at 20 µM | actives 0.64% (n = 360,000) | AID 602440; in the data active = inhibition mostly above about 40%, no sharp cut-off; inactive = mostly below about 27%
SENP6 block – SENP6 protease inhibition; inhibition, % at 10 µM; Recombinant SENP6 catalytic domain, aminoluciferin luminescence; actives 1.8% (n = 330,000); Q9GZR1;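 active = inhibition above about 50% at the single tested dose, limit read from the data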;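 also: plate controls were DMSO wells with enzyme for no effect and DMSO wells lacking enzyme for full effect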
HSP90 inh – inhibitors of HSP90 luciferase refolding in rabbit reticulocyte lysate. luciferase refolding luminescence, 3 h. inhibition, % at 5.6 µM. actives 0.91% (n = 290,000);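 active = inhibition above the screen-wide mean plus 3 SD, computed separately per campaign, cut at about 16% in these data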;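 also: 0% = DMSO wells and 100% = 60 µM geldanamycin wells; inhibitors lower the luminescence because luciferase stays unfolded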
HSP90 confirm – HSP90 inhibition, confirmation assay; shares compounds with HSP90 inh; inhibition, % at 5.9 µM; actives 64% (n = 2,300); rabbit reticulocyte lysate, luciferase refolding luminescence, 3 h; in the data active = inhibition above about 18%;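 also: 0% = vehicle wells and 100% = reference inhibitor wells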
luciferase ctr – firefly luciferase inhibition, HSP90 counter-screen | purified native firefly luciferase, luminescence | actives 48% (n = 2,300) | shares compounds with HSP90 inh | AID 1847 | inhibition, % at 5.9 µM;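 active = inhibition above the mean inhibition of all tested sample wells plus 3 SD, cut at about 10% in these data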;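 also: 0% = DMSO with luciferase and 100% = wells lacking luciferase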
Active calls of the source: *; nt = no result shown.

SMILES	SENP7 block	SENP8 block-1	SENP1 inh	SENP8 block-2	SENP6 block	HSP90 inh	HSP90 confirm	luciferase ctr
Cc1ccc(S(=O)(=O)N2CCSC2c2ccco2)cc1 (stereo not given)	3.0	-3.4	-7.3	10.6	-13.3	1.1	nt	nt
Nc1cccc2c1C(=O)N(C(=O)/C=C/c1ccc(F)cc1)C2=O	0.8	-2.4	-39.3	-461.0	10.4	28.4*	11.9	-12.9
CCOc1ccccc1OCCC(=O)Nc1ccc2c(c1)OCO2	-3.0	-4.9	-4.6	2.7	-19.7	nt	nt	nt
Cc1oc(-c2ccccc2)cc1C(=O)Nc1cccc(C(=O)O)c1	-3.4	-13.9	-1.6	-6.7	-18.5	1.5	nt	nt
Cc1[nH]n(-c2ccccc2)c(=O)c1C(c1ccccc1[N+](=O)[O-])C(C#N)C#N (stereo not given)	8.7	-1.7	-2.8	-12.4	9.1	28.0*	1.7	-3.8
CCOC(=O)/C(=N\Nc1ccccc1)P(=O)(c1ccccc1)c1ccccc1	0.7	3.1	2.6	18.2	-17.1	1.3	nt	nt
Cc1ccc(NC(=O)Cc2ccc3c(c2)OCCO3)cc1S(=O)(=O)N1CCCCC1	5.8	1.7	1.4	19.8	2.7	27.1*	5.8	-0.1
Cc1ccc(S(=O)(=O)N2CC(O)C2)cc1	-2.0	2.5	-0.9	2.1	-11.1	nt	nt	nt
Nc1c(Br)cc2oc(-c3ccccc3)nc2c1Br	15.9	-10.8	-1.7	-75.0	16.9	1.4	nt	nt
COc1cccc(CNC(=O)CCC2CCCN(C(=O)c3ccoc3)C2)c1 (stereo not given)	-0.8	2.1	1.2	5.7	13.5	0.1	nt	nt
Cc1cccc(CC(=O)N2CCC(N3CCC(C(=O)N4CCOCC4)CC3)CC2)c1	0.7	4.1	0.5	26.1	-18.7	51.1*	-6.7	-8.0
CCOC(=O)c1c(C)oc2c1c(C=NCC1CCCO1)c(O)c1ccccc12 (stereo not given)	nt	nt	-23.8	18.8	nt	18.7*	1.7	-11.1
O=C(NCCc1ccccc1)c1ccccc1NC(=O)C1CCCCC1C(=O)O (stereo not given)	-3.8	3.8	nt	nt	17.4	47.4*	2.5	-9.1
O=C(C(Cl)c1ccccc1)N1CCOCC1 (stereo not given)	3.4	5.9	1.1	0.6	0.8	1.4	nt	nt
O=C(/C=C/c1ccc2c(c1)OCO2)Nc1nc2ccccc2s1	-8.3	-16.0	-12.9	-440.0	-10.6	24.9*	62.4*	19.6*
Cc1ccc(OCc2ccc(C(=O)N3CCCC3)o2)cc1C	-4.6	-12.4	1.3	9.0	-8.0	-3.1	nt	nt
Cc1cccc(C)c1OCC(=O)N(Cc1ccc(Cl)cc1)C1CCS(=O)(=O)C1 (stereo not given)	2.9	-9.7	-1.2	-6.0	13.4	-0.7	nt	nt
COc1cc([N+](=O)[O-])ccc1NC(=O)CSc1n[nH]c(C(C)C)n1	1.6	-2.8	2.0	6.3	3.4	-0.6	nt	nt
COc1ccc(-c2noc(N3CCCC(C(=O)Nc4ccc(C(C)=O)cc4)C3)n2)cc1 (stereo not given)	27.9	29.3	2.2	8.6	34.9	-6.0	nt	nt
O=C(Nc1cc2ccccc2oc1=O)c1ccccc1	98.1*	93.9*	1.3	-36.2	-8.6	25.4*	85.8*	73.8*
Cc1ccc2oc(/N=C(\N)NC(=O)C3CC3)nc2c1	0.2	-1.9	2.5	13.8	21.2	26.8*	47.8*	40.1*
Cc1ccc(C(=O)/C=C\Nc2ccc(C)c(C)c2)cc1	45.2	-23.0	-66.7	-166.5	27.0	-3.1	nt	nt
Nc1ncnc2c1ncn2C1OCC(O)C1O (stereo not given)	nt	nt	-1.8	10.1	nt	nt	nt	nt
COc1cccc(-c2nc(N3CCN(C)CC3)c3ccccc3n2)c1O	0.1	3.5	1.9	15.1	-11.6	0.6	nt	nt
N/C(=N\OC(=O)/C=C/c1ccccc1)c1cccnc1	14.4	-3.1	2.6	6.8	-26.5	2.4	nt	nt
SMILES	SENP7 block	SENP8 block-1	SENP1 inh	SENP8 block-2	SENP6 block	HSP90 inh	HSP90 confirm	luciferase ctr
O=C(NCCc1ccccc1)c1cccc(N2CCCC2=O)c1	-3.1	-4.1	2.3	11.6	5.0	35.0*	52.5*	33.2*
Cc1cc(NC(=O)c2cccc(COc3ccc(Br)cc3)c2)no1	0.1	9.0	1.5	4.2	10.6	21.0*	64.1*	52.6*
COc1ccc(CCNC(=O)Nc2ccc3nc([C@@H]4O[C@H](CO)[C@@H](O)[C@H](O)[C@H]4O)[nH]c3c2)cc1Br	nt	nt	-1.2	-2.1	nt	nt	nt	nt
Cn1c(=N)n(CC(=O)c2ccccc2)c2ccccc21	8.2	25.8	1.1	6.2	31.9	28.7*	5.6	-0.4
O=C(OCc1ccccn1)c1ccc(COc2ccc3ccccc3c2)o1	-4.4	4.5	-1.6	25.8	25.8	44.5*	63.2*	-11.4
CCOc1ccc(OCc2ccc(C(=O)Nc3cccnc3)o2)cc1	8.5	3.8	-0.7	4.7	0.1	27.9*	31.6*	-22.5
CC(C)(C)c1cc(NC(=O)c2cccs2)no1	94.8*	88.1*	2.8	2.4	89.0*	20.7*	35.7*	13.2*
CN(C1CCCCC1)S(=O)(=O)c1ccc2c(c1)c(=O)c(C(=O)O)cn2C	nt	nt	2.3	17.4	nt	nt	nt	nt
COc1ccccc1N1CCN(C(=S)Nc2cccc(C)c2)CC1	1.8	3.6	2.2	2.8	-14.6	27.1*	29.5*	1.2
O=C(O)c1ccc2nc(CO)[nH]c2c1	8.9	3.7	-0.3	4.7	0.5	36.4*	20.2*	-2.4
COc1ccc(CNC(=O)COC(=O)CCn2c(C)csc2=O)cc1OC	0.5	3.1	-0.7	-1.6	-3.2	nt	nt	nt
Cn1c(=O)[nH]c(=O)c2c1nc(Br)n2CC(O)COCc1ccccc1 (stereo not given)	12.9	0.6	-0.5	5.4	-13.1	17.1*	-0.2	-1.3
Cc1cc(C)c2nc(N3CCC(C(=O)NCCCN4CC(C)CC(C)C4)CC3)sc2c1 (stereo not given)	0.6	-6.3	1.0	5.1	-11.8	30.7*	40.1*	6.4
O=C(Nc1c2c(nn1-c1ccc(F)cc1)CS(=O)C2)c1ccc2c(c1)OCO2 (stereo not given)	12.4	-6.6	2.1	6.0	-5.2	-4.8	nt	nt
Cc1c(C(=O)Nc2ccccc2)cn2c(nc3ccccc32)c1C#N	-0.5	-1.4	-26.9	-410.0	-13.5	35.2*	2.1	-2.5
COc1cccc([C@@H]2Oc3ccc(Br)cc3C(=O)[C@H]2OC(=O)NC2CCCC2)c1	-19.9	-10.9	nt	nt	-13.0	4.5	nt	nt
N#CCC(=O)N/N=C\c1cccc(OC/C=C/c2ccccc2)c1	-7.4	-1.8	1.9	-6.6	-2.8	21.4*	26.1*	-26.4
CCOC(=O)N1N=C(c2ccccc2)CC1(O)C(F)(F)F (stereo not given)	10.6	-15.6	1.1	6.9	-6.2	-1.2	nt	nt
